The source of these data is ChEMBL document CHEMBL3627661, “Synthesis and biological evaluation of di-aryl urea derivatives as c-Kit inhibitors” (Bioorg Med Chem, 2015).

A value given as a limit tells only on which side of the number the result lay.

Test [1] deals with Epidermal growth factor receptor (Homo sapiens, UniProt P00533). Briefly: Inhibition of human EGFR after 1 hr using [gamma-32P]ATP.
In test [2] the target is Proto-oncogene tyrosine-protein kinase Src (Homo sapiens, UniProt P12931). Briefly: Inhibition of Src (unknown origin) by radiometric protein kinase assay.
In test [3] the target is RAF proto-oncogene serine/threonine-protein kinase (Homo sapiens, UniProt P04049). Briefly: Inhibition of Raf (unknown origin) by radiometric protein kinase assay.
The target of test [4] is Mast/stem cell growth factor receptor Kit (Homo sapiens, UniProt P10721). Briefly: Inhibition of c-Kit (unknown origin) by radiometric protein kinase assay.
For test [5], the target named is Vascular endothelial growth factor receptor 3 (Homo sapiens, UniProt P35916). Briefly: Inhibition of VEGFR3 (unknown origin) by radiometric protein kinase assay.
The target of test [6] is Vascular endothelial growth factor receptor 1 (Homo sapiens, UniProt P17948). Briefly: Inhibition of VEGFR1 (unknown origin) by radiometric protein kinase assay.
The target of test [7] is Platelet-derived growth factor receptor beta (Homo sapiens, UniProt P09619). Briefly: Inhibition of PDGFR-beta (unknown origin) by radiometric protein kinase assay.
For test [8], the target named is Hepatocyte growth factor receptor (Homo sapiens, UniProt P08581). Briefly: Inhibition of c-MET (unknown origin) by radiometric protein kinase assay.
For test [9], the target named is Vascular endothelial growth factor receptor 2 (Homo sapiens, UniProt P35968). Briefly: Inhibition of human recombinant VEGFR-2 after 1 hr using [gamma-32P]ATP. The gist of the method:
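Recombinant human VEGFR-2 (10 ng) was incubated for 1 h at 28 °C with varying compound concentrations. Kinase buffer: Tris 50 mM pH 7.5, BSA, MnCl2 1.5 mM, MgCl2 10 mM, DTT 2.5 mM, Na3VO4, β-glycerophosphate 5 mM. Substrate was poly(Glu4/Tyr), with ATP plus [γ-32P]ATP; final DMSO was 0.1%. The reaction was stopped with 100% TCA, wells were washed with 10% TCA, and each well was counted for 1 min.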

Sequence of Epidermal growth factor receptor (P00533 whole entry): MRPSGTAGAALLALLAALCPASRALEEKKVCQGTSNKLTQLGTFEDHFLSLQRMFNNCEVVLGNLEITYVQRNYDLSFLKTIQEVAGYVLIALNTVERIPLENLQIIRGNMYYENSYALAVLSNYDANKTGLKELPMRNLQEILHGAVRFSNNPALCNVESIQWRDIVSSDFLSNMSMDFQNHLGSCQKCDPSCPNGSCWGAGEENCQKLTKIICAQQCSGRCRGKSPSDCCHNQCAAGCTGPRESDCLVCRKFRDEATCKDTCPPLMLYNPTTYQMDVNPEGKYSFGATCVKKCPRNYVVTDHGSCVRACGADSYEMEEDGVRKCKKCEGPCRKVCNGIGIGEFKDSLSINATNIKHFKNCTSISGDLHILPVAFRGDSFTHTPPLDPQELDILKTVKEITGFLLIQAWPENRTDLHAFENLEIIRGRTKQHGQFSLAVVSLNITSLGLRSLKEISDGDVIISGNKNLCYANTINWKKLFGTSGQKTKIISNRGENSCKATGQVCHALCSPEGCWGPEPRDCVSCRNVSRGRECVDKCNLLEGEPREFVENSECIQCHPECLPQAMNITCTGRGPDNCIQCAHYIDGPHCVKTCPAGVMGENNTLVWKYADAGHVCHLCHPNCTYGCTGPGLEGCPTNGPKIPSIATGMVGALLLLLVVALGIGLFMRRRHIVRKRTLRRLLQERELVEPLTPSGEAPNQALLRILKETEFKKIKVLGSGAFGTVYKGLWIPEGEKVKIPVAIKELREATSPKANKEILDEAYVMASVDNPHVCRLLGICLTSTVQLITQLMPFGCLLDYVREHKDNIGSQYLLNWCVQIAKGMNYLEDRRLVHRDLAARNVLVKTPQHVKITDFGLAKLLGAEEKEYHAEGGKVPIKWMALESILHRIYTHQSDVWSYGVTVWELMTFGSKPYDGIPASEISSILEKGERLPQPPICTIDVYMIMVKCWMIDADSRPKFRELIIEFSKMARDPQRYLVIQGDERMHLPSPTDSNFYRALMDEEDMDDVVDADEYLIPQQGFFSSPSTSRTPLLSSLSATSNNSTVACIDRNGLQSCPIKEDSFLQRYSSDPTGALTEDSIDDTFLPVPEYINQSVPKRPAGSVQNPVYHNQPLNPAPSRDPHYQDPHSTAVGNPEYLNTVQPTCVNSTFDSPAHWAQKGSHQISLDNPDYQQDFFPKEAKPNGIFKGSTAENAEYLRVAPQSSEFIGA
Sequence of Mast/stem cell growth factor receptor Kit (P10721 whole entry): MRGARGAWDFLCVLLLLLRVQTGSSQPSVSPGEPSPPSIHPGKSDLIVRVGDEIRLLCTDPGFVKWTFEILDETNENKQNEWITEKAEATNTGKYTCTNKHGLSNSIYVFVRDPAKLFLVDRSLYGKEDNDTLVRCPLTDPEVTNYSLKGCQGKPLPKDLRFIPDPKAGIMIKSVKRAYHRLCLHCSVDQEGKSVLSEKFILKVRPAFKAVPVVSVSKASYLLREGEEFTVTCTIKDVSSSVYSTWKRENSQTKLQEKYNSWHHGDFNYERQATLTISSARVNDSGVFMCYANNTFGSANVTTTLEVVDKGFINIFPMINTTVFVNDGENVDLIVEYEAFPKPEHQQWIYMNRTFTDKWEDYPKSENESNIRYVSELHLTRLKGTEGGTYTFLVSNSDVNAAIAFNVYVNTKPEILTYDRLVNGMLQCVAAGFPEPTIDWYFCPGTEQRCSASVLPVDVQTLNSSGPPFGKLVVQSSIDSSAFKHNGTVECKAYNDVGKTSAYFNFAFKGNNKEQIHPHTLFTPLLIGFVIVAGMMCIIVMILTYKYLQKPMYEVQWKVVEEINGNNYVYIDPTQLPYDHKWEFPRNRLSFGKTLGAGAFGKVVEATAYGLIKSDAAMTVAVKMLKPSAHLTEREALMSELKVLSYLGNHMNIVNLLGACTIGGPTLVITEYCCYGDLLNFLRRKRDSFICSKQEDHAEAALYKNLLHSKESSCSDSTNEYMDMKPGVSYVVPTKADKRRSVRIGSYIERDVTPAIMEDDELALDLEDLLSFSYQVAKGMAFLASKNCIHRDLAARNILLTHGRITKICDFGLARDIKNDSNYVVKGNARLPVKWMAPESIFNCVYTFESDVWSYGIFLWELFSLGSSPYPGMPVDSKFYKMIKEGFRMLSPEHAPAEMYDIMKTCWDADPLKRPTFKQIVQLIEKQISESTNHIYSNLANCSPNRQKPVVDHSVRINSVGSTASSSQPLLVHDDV
Sequence of RAF proto-oncogene serine/threonine-protein kinase (P04049 whole entry): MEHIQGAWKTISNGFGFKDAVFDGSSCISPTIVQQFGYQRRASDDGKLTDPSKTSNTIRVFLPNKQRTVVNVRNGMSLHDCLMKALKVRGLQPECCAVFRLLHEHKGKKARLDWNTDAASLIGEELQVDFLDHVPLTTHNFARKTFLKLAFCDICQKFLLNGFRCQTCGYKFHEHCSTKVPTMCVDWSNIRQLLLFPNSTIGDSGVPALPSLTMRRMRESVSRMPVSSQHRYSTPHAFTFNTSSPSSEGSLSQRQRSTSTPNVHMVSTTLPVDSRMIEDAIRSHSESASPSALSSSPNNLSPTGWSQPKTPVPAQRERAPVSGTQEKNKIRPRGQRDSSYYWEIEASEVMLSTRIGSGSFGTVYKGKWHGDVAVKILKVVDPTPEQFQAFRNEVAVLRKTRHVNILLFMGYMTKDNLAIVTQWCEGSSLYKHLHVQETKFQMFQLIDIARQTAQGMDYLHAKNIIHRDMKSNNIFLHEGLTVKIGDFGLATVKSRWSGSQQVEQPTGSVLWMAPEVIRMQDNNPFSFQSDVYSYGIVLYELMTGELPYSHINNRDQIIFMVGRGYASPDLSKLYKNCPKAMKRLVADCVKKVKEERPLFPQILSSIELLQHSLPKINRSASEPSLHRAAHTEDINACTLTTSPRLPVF
Sequence of Hepatocyte growth factor receptor (P08581 whole entry): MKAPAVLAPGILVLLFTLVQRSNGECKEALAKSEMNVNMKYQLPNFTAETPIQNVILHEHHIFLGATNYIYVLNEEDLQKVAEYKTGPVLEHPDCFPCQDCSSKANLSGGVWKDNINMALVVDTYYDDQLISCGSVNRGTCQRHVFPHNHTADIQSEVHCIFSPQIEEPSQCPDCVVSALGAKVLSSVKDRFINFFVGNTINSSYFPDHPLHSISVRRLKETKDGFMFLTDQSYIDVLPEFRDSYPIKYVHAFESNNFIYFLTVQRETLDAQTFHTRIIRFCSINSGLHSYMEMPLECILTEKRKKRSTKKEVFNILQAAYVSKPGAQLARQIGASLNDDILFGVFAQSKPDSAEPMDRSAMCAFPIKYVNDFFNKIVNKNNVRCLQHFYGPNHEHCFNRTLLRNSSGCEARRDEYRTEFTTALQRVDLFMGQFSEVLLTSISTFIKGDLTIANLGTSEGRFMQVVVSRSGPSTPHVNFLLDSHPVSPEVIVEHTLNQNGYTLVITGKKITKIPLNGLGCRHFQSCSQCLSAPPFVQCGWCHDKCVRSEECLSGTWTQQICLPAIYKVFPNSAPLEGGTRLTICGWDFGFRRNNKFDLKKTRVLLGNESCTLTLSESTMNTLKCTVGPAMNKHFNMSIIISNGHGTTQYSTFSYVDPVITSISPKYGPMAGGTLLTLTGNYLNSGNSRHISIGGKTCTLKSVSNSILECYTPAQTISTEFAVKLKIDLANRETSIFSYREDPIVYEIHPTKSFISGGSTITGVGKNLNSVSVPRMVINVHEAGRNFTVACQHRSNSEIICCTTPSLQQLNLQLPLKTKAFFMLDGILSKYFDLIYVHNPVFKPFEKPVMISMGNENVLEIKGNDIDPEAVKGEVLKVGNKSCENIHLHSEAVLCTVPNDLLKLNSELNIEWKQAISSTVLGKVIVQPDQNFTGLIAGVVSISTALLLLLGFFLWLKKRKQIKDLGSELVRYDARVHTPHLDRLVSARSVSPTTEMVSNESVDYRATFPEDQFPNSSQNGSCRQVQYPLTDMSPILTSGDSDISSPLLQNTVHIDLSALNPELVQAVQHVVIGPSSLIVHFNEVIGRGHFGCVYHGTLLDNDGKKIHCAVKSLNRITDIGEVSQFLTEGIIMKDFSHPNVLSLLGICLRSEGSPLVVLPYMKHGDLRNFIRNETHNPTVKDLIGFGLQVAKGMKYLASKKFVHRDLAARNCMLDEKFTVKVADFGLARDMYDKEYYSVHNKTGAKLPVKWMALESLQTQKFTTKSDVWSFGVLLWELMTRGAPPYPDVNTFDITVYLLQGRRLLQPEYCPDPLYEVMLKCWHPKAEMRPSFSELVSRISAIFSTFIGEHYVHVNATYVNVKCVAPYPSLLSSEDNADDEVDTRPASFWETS
Sequence of Proto-oncogene tyrosine-protein kinase Src (P12931 2-536 limits assumed): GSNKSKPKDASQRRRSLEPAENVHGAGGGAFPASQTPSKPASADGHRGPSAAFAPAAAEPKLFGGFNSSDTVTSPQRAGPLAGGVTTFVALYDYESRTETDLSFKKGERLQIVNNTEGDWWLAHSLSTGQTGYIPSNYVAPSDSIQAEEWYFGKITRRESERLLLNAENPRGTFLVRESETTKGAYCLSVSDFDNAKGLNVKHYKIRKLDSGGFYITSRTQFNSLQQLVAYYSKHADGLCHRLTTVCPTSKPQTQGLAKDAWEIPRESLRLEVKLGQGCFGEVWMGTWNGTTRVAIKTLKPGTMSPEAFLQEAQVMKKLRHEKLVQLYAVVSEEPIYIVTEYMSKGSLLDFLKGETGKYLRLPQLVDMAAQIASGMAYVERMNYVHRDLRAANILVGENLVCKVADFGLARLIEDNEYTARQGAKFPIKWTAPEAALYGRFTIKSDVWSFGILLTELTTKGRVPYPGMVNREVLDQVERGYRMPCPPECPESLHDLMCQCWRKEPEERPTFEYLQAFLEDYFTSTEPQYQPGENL

For orientation: IC50 means the point on the concentration scale where inhibition reaches its midpoint. In [1], `Fc1ccc(Nc2ncnc3ccccc23)cc1Cl` had a 50% inhibitory concentration (IC50) of 30 nM.

For the compound `COc1cc2ncnc(Oc3ccc(NC(=O)Nc4cccc(Br)c4)cc3)c2cc1OC`, the half-inhibitory concentration (IC50) came out at 5470 nM in test [2]; 930 nM in test [3]; 16 nM in test [4]; 9 nM in [5]; 46 nM in test [6]; 5 nM in test [7]. Also, the 50% inhibitory concentration (IC50) in [8] came out at 2310 nM.

Take `Fc1ccc(Nc2ncnc3sccc23)cc1Cl`: the 50% inhibitory concentration (IC50) in test [1] stood at 2980 nM.

With `Fc1ccc(Nc2ncnc3sc4c(c23)CCCC4)cc1Cl`, the 50% inhibitory concentration (IC50) in [1] was 1330 nM; in test [9], greater than 10000 nM.

In turn, `CCOC(=O)Nc1ccc(Nc2ncnc3ccccc23)cc1C` showed an IC50 in test [1] greater than 10000 nM.

`CCOC(=O)Nc1ccc(Nc2ncnc3sc4c(c23)CCCC4)cc1C`: the IC50 in test [1] and in [9] was greater than 10000 nM each time.

`COc1cc2ncnc(Nc3ccc(NC(=O)Nc4cccc(Br)c4)cc3)c2cc1OC`: the results for the IC50 in test [4], in test [1] and in test [9] were 3 nM, 7710 nM and 12 nM, respectively.

Turning to `O=C(Nc1ccc(Nc2ncnc3ccccc23)cc1)Nc1cccc(Br)c1`, the half-maximal inhibitory concentration (IC50) is greater than 10000 nM in [2]; greater than 10000 nM in test [3]; 1 nM in test [4]; 47 nM in test [5]; greater than 10000 nM in test [1]; 5750 nM in test [6]. The IC50 in test [7] was 850 nM; in test [8] it was greater than 10000 nM; in [9], 91 nM.

On to `O=C(Nc1ccc(Nc2ncnc3sccc23)cc1)Nc1cccc(Br)c1`, for which the IC50 was greater than 10000 nM in test [2]; 4020 nM in [3]; 1 nM in test [4]; 1980 nM in test [5]; greater than 10000 nM in test [1]; greater than 10000 nM in test [6]. The IC50 in test [7] was 2120 nM; in test [8], greater than 10000 nM.

`O=C(Nc1ccc(Nc2ncnc3sc4c(c23)CCCC4)cc1)Nc1cccc(Br)c1`: the half-inhibitory concentration (IC50) in test [2] is 7640 nM; in [3], greater than 10000 nM; in test [4], 6 nM; in test [5], 420 nM; in test [1], 3950 nM; in test [6], 7150 nM. Further, the IC50 in [7] was 2820 nM; in [8], greater than 10000 nM; in [9], 310 nM.

In turn, `Fc1ccc(Oc2ncnc3ccccc23)cc1Cl` displayed a half-maximal inhibitory concentration (IC50) in [1] of 590 nM.

For the compound `Fc1ccc(Oc2ncnc3sc4c(c23)CCCC4)cc1Cl`, the concentration for half-maximal inhibition (IC50) was greater than 10000 nM in test [1] and 3500 nM in test [9].

Regarding `CCOC(=O)Nc1ccc(Oc2ncnc3cc(OC)c(OC)cc23)cc1C`, in test [1], the concentration for half-maximal inhibition (IC50) was greater than 10000 nM.

Regarding `CCOC(=O)Nc1ccc(Oc2ncnc3ccccc23)cc1C`, the half-inhibitory concentration (IC50) in test [1] was greater than 10000 nM; in test [9], 710 nM.

Take `CCOC(=O)Nc1ccc(Oc2ncnc3sccc23)cc1C`: the IC50 in [1] is greater than 10000 nM.

In test [1], `COc1cc2ncnc(Oc3ccc(NC(=O)Nc4cccc(Br)c4)c(Cl)c3)c2cc1OC` yielded a concentration for half-maximal inhibition (IC50) greater than 10000 nM.

On to `O=C(Nc1ccc(Oc2ncnc3ccccc23)cc1)Nc1cccc(Br)c1`, for which the half-maximal inhibitory concentration (IC50) in test [2] was greater than 10000 nM; in test [3], 6220 nM; in [4] it was 14 nM; in test [5] it was 7 nM; in test [1], greater than 10000 nM; in test [6], 650 nM. Moreover, the half-inhibitory concentration (IC50) in test [7] is 320 nM; in [8] it was greater than 10000 nM; in test [9] it was 8 nM.

Consider `O=C(Nc1ccc(Oc2ncnc3sccc23)cc1)Nc1cccc(Br)c1`, for which the IC50 in test [2] was greater than 10000 nM; in test [3], greater than 10000 nM; in test [4] it was 11 nM; in test [5], 6 nM; in [1] it was greater than 10000 nM; in test [6], 1080 nM. The results for the 50% inhibitory concentration (IC50) in test [7], in [8] and in [9] were 570 nM, greater than 10000 nM and 18 nM, respectively.

In test [1], `Cc1cc(Oc2ncnc3sccc23)ccc1NC(=O)Nc1cccc(Br)c1` returned a 50% inhibitory concentration (IC50) greater than 10000 nM.

In [1], `O=C(Nc1cccc(Br)c1)Nc1ccc(Oc2ncnc3sccc23)cc1Cl` had a half-maximal inhibitory concentration (IC50) greater than 10000 nM.

For the compound `O=C(Nc1ccc(Oc2ncnc3sc4c(c23)CCCC4)cc1)Nc1cccc(Br)c1`, the IC50 in test [2] is 8460 nM; in test [3], 5840 nM; in test [4], 17 nM; in [5], 1020 nM; in test [1], greater than 10000 nM; in [6] it was 1700 nM. Moreover, the 50% inhibitory concentration (IC50) is 2300 nM in test [7], greater than 10000 nM in [8] and 11 nM in test [9].

With `Cc1cc(Oc2ncnc3sc4c(c23)CCCC4)ccc1NC(=O)Nc1cccc(Br)c1`, the half-inhibitory concentration (IC50) came out at 3290 nM in test [1] and 34 nM in test [9].

`O=C(Nc1cccc(Br)c1)Nc1ccc(Oc2ncnc3sc4c(c23)CCCC4)cc1Cl`: the values for the IC50 in test [1] and in test [9] were 1260 nM and 15 nM, respectively.
